# Results: ChEMBL document CHEMBL4400549, “DPD-Inspired Discovery of Novel LsrK Kinase Inhibitors: An Opportunity To Fight Antimicrobial Resistance” (J Med Chem, 2019)
# Biological target: T1, Autoinducer-2 kinase (Salmonella typhimurium (strain LT2 / SGSC1412 / ATCC 700720), UniProt Q8ZKQ6)
# T1 sequence (Q8ZKQ6 whole entry): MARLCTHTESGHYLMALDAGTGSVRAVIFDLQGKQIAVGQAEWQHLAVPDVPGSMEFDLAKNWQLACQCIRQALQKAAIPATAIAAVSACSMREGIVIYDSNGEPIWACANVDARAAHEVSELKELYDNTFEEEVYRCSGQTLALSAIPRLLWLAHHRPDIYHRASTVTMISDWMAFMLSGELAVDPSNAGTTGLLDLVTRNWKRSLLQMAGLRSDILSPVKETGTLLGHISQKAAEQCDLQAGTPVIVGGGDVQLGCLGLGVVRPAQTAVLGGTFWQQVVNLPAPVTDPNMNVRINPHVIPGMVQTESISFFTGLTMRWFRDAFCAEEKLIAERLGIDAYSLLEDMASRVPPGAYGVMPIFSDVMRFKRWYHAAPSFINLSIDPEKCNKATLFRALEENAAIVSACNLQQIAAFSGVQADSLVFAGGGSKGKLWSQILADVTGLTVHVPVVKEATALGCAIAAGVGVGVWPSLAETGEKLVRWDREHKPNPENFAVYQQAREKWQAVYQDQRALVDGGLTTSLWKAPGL
# Test: Inhibition of Salmonella typhimurium LsrK expressed in Escherichia coli MET1158 using (S)-DPD as substrate after 15 mins by Kinase Glo luminescence assay
# Set-up: species or system Salmonella enterica subsp. enterica serovar Typhimurium
# Details: not given
# Outline: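 Dose-response at 6 concentrations (25–500 µM); 300 nM LsrK, 300 µM (S)-DPD, 100 µM ATP in 25 mM triethanolamine pH 7.4, 200 µM MgCl2, 0.1 mg/mL BSA plus Triton X-100; 15 min, Kinase Glo readout after 30 min; IC50 by four-parameter logistic fit; mean ±SD of two independent experiments (n = 4).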
row,IC50,SMILES
1,384 µM,c1coc(-c2cc(C3COC4(CCCCC4)O3)[nH]n2)c1 (stereo not given)
2,475 µM,c1ccc(-c2cc(C3COC4(CCCCC4)O3)[nH]n2)cc1 (stereo not given)
3,119 µM,Cn1nc(-c2ccccc2)cc1C1COC2(CCCCC2)O1 (stereo not given)
4,284 µM,Cn1nc(-c2ccco2)cc1C1COC2(CCCCC2)O1 (stereo not given)

# Biological target: T2, Autoinducer-2 kinase (Salmonella typhimurium (strain LT2 / SGSC1412 / ATCC 700720)) (UniProt Q8ZKQ6)
# T2 sequence (whole entry): T1 sequence (Q8ZKQ6 whole entry)
# Test: Inhibition of Salmonella typhimurium LsrK expressed in Escherichia coli MET1158 at 200 uM using (S)-DPD as substrate after 15 mins by Kinase Glo luminescence assay relative to control
# Details: Salmonella enterica subsp. enterica serovar Typhimurium
# Outline: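 Compound at 200 µM in triplicate with 300 nM LsrK, 300 µM (S)-DPD and 100 µM ATP in 25 mM triethanolamine pH 7.4, 200 µM MgCl2, 0.1 mg/mL BSA; 15 min incubation, then Kinase Glo reagent; luminescence read after 30 min; percent inhibition.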
row,SMILES,inhibition
1,CCOC(=O)c1c(C2COC3(CCCCC3)O2)cc(C2CC2)nc1C (stereo not given),0.36%
2,c1ccc(-c2cc(C3COC4(CCCCC4)O3)n(C3CC3)n2)cc1 (stereo not given),0%
3,Cc1nc2cc(C3COC4(CCCCC4)O3)ncc2s1 (stereo not given),6.32%
4,Cn1nc(C2CC2)cc1C1COC2(CCCCC2)O1 (stereo not given),0%
5,N#CCCn1nc(-c2ccccc2)cc1C1COC2(CCCCC2)O1 (stereo not given),0%
6,OCC(O)c1cc(-c2ccccc2)nc(C2CC2)n1 (stereo not given),24.5%
7,Cn1nc(-c2ccccc2)cc1C(O)CO (stereo not given),0%
8,Cc1cccc(-c2cc(C3COC4(CCCCC4)O3)n(C)n2)c1 (stereo not given),1.07%
9,c1ccc(-c2nc(C3CC3)cc(C3COC4(CCCCC4)O3)n2)cc1 (stereo not given),0.76%
10,CCCc1nc(-c2cccs2)cc(C2COC3(CCCCC3)O2)n1 (stereo not given),0.96%
11,c1ccc(-c2nc(C3CC3)cc(C3COC4(CCCCC4)O3)n2)nc1 (stereo not given),21.2%
12,Cn1nc(-c2cc(F)cc(Cl)c2)cc1C1COC2(CCCCC2)O1 (stereo not given),4.42%
13,CC(C)c1cc(C(O)CO)n(C)n1 (stereo not given),0%
14,Cc1nc(-c2ccccc2)cc(C(O)CO)c1C(=O)O (stereo not given),0.81%
15,Cn1nc(C23CC4CC(CC(C4)C2)C3)cc1C1COC2(CCCCC2)O1 (stereo not given),0%
16,OCC(O)c1cc(C2CC2)nc(-c2ccccn2)n1 (stereo not given),2.94%
17,Cn1nc(-c2cc3ccccc3[nH]2)cc1C1COC2(CCCCC2)O1 (stereo not given),4.38%
18,CCn1nc(-c2ccccc2)cc1C1COC2(CCCCC2)O1 (stereo not given),0%
19,Cc1nc(-c2ccccc2)cc(C2COC3(CCCCC3)O2)c1C(=O)O (stereo not given),0%
20,CC(C)c1cc(C2COC3(CCCCC3)O2)n(C)n1 (stereo not given),0%
21,Cn1nc(-c2ccccc2)cc1C1COC2(CCCCCC2)O1 (stereo not given),0%
22,Cc1nc(-c2ccccc2)cc(C(O)CO)n1 (stereo not given),0.22%
23,Cn1nc(C2CCCC2)cc1C(O)CO (stereo not given),0%
24,c1ccc(-c2cc(C3COC4(CCCCC4)O3)n(C3CCCC3)n2)cc1 (stereo not given),0%

row,SMILES,inhibition
1,CC(C)c1cc(C(O)CO)[nH]n1 (stereo not given),0%
2,c1cc2cc(C3COC4(CCCCC4)O3)ncc2o1 (stereo not given),5.75%
3,OCC(O)c1cc(C2CCCC2)n[nH]1 (stereo not given),0%
4,c1cc2cc(C3COC4(CCCCC4)O3)ncc2s1 (stereo not given),11.1%
5,OCC(O)c1cc(-c2ccccc2)n[nH]1 (stereo not given),0%
6,Cn1nc(-c2ccco2)cc1C1COC2(CCCCC2)O1 (stereo not given),51.6%
7,Oc1ccc2cc(C3COC4(CCCCC4)O3)ncc2c1 (stereo not given),28.6%
8,OCC(O)c1cc(-c2cccs2)nc(-c2cccc(F)c2)n1 (stereo not given),19.8%
9,Cn1nc(-c2cccnc2)cc1C1COC2(CCCCC2)O1 (stereo not given),4.92%
10,CC(=O)N1CCC2(CC1)OCC(c1cc(-c3ccccc3)nn1C)O2 (stereo not given),2.07%
11,Cn1nc(-c2ccon2)cc1C1COC2(CCCCC2)O1 (stereo not given),9.83%
12,CCCc1nc(-c2cccs2)cc(C(O)CO)n1 (stereo not given),47.8%
13,OCC(O)c1cc(C2CC2)n[nH]1 (stereo not given),0%
14,Cc1nc(C2CC2)cc(C(O)CO)c1C(=O)O (stereo not given),1.33%
15,OCC(O)c1cc2ccccc2cn1 (stereo not given),0.48%
16,c1c(C2CCCC2)n[nH]c1C1COC2(CCCCC2)O1 (stereo not given),0%
17,Cn1nc(-c2ccccc2)cc1C1COC2(CCCC2)O1 (stereo not given),5.56%
18,Cn1nc(-c2cccs2)cc1C(O)CO (stereo not given),0%
19,c1ccc(-c2cc(C3COC4(CCCCC4)O3)n(-c3ccccc3)n2)cc1 (stereo not given),0%
20,CCOC(=O)c1c(C2COC3(CCCCC3)O2)cc(-c2ccccc2)nc1C (stereo not given),0.1%
21,Cn1nc(C2CCCCC2)cc1C1COC2(CCCCC2)O1 (stereo not given),1.51%
22,Cc1nc2cnc(C(O)CO)cc2s1 (stereo not given),0.1%
23,OCC(O)c1cc(-c2cccs2)n[nH]1 (stereo not given),0%
24,Cn1nc(-c2cccc(C#N)c2)cc1C1COC2(CCCCC2)O1 (stereo not given),0%

# Results, then the compound that gave them:
row,inhibition,SMILES
1,43.5%,c1coc(-c2cc(C3COC4(CCCCC4)O3)[nH]n2)c1 (stereo not given)
2,0.19%,CN(C)c1ccc(-c2cc(C3COC4(CCCCC4)O3)n(C)n2)cc1 (stereo not given)
3,0%,Cn1nc(C2CC2)cc1C(O)CO (stereo not given)
4,21.6%,OCC(O)c1cc(C2CC2)nc(-c2ccccc2)n1 (stereo not given)
5,14.9%,c1ccc2cc(C3COC4(CCCCC4)O3)ncc2c1 (stereo not given)
6,0%,Cn1nc(-c2ccco2)cc1C(O)CO (stereo not given)
7,1.67%,OCC(O)c1cc2ccc(O)cc2cn1 (stereo not given)
8,7.14%,CC(C)c1cc(C2COC3(CCCCC3)O2)[nH]n1 (stereo not given)
9,0.4%,Cc1ccc2cnc(C(O)CO)cc2c1 (stereo not given)
10,31.1%,Cn1nc(-c2ccccc2)cc1C1COC2(CCOCC2)O1 (stereo not given)
11,6.26%,Cc1nc(C2CC2)cc(C2COC3(CCCCC3)O2)c1C(=O)O (stereo not given)
12,0.2%,Fc1cccc(-c2nc(-c3cccs3)cc(C3COC4(CCCCC4)O3)n2)c1 (stereo not given)
13,2.07%,OCC(O)c1cc2ccoc2cn1 (stereo not given)
14,0%,Cn1nc(C2CCCC2)cc1C1COC2(CCCCC2)O1 (stereo not given)
15,53.6%,c1ccc(-c2cc(C3COC4(CCCCC4)O3)[nH]n2)cc1 (stereo not given)
16,1.76%,Fc1cccc2cnc(C3COC4(CCCCC4)O3)cc12 (stereo not given)

row,inhibition,SMILES
1,1.47%,c1c(C2CC2)n[nH]c1C1COC2(CCCCC2)O1 (stereo not given)
2,78%,Cn1nc(-c2ccccc2)cc1C1COC2(CCCCC2)O1 (stereo not given)
3,0%,c1c(C23CC4CC(CC(C4)C2)C3)n[nH]c1C1COC2(CCCCC2)O1 (stereo not given)
4,0%,Cn1nc(-c2cccs2)cc1C1COC2(CCCCC2)O1 (stereo not given)
5,9.41%,Cc1nc(-c2ccccc2)cc(C2COC3(CCCCC3)O2)n1 (stereo not given)
6,1.66%,Cc1ccc2cnc(C3COC4(CCCCC4)O3)cc2c1 (stereo not given)
7,26.5%,c1csc(-c2cc(C3COC4(CCCCC4)O3)[nH]n2)c1 (stereo not given)
8,2.01%,Cc1cc(-c2ccccc2)nn1C
9,0%,OCC(O)c1cc(-c2ccco2)n[nH]1 (stereo not given)
10,0.17%,OCC(O)c1cc2ccsc2cn1 (stereo not given)
11,15.2%,c1ccc(-c2cc(C3COC4(CCCCC4)O3)nc(C3CC3)n2)cc1 (stereo not given)
12,0%,Cn1nc(C23CC4CC(CC(C4)C2)C3)cc1C(O)CO (stereo not given)
13,0.65%,OCC(O)c1cc2c(F)cccc2cn1 (stereo not given)
14,0%,CC(C)n1nc(-c2ccccc2)cc1C1COC2(CCCCC2)O1 (stereo not given)
15,0%,OCC(O)c1cc(C23CC4CC(CC(C4)C2)C3)n[nH]1 (stereo not given)

# Biological target: Glycerol kinase (Escherichia coli (strain K12)) (UniProt P0A6F3)
# Test: Inhibition of Escherichia coli K12 glycerokinase at 25 to 500 uM using glycerol as substrate after 15 mins by Kinase Glo luminescence assay
# Details: Escherichia coli K-12
# Outline: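 E. coli glycerokinase 0.3 U/mL with 300 µM glycerol, then 100 µM ATP; run as the LsrK protocol (triethanolamine pH 7.4 buffer, 15 min incubation, Kinase Glo luminescence read after 30 min).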
# Glycerol kinase (Escherichia coli (strain K12)), sequence (P0A6F3 whole entry): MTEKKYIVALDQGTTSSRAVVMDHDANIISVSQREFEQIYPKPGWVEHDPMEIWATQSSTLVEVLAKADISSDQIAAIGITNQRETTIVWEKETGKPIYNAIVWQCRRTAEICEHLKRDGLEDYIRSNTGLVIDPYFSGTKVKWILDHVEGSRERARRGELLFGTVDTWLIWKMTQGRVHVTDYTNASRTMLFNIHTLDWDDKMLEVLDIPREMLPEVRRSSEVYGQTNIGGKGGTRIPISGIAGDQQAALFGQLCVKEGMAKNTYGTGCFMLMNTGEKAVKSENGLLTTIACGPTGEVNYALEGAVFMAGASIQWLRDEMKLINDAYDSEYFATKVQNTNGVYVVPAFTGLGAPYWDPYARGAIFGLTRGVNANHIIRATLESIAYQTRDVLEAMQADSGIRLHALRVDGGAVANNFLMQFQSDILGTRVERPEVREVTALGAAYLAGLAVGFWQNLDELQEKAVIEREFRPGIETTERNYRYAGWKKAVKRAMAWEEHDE
row,inhibition,SMILES
1,Dose-dependent effect,c1coc(-c2cc(C3COC4(CCCCC4)O3)[nH]n2)c1 (stereo not given)
2,Dose-dependent effect,Cn1nc(-c2ccco2)cc1C1COC2(CCCCC2)O1 (stereo not given)
